Among the data in ChEMBL document CHEMBL1134139, “Synthesis and biological activity of novel macrocyclic antifungals. modification of the tyrosine moiety of the lipopeptidolactone FR901469” (2001) are MIC, Hemolytic activity and ED50 values, retold here.

≈ marks a conversion by molar mass, not a printed value. Numbered stars: 1 amine (or outer) side, 2 acyl side, 3 side chain; on linkers, the order of the positions; unused ones are H or OH. Bridge positions count the residues as written; N and C are the ends. Square brackets hold non-standard residues; d marks the D form. Peptide text beside a SMILES is read from it. ξ: configuration not given here. X2 = O=C(CCC(=O)N1CCNCC1)Nc1cc(C[C@H](N[*:1])C(=O)[*:2])ccc1O; Gln(3R-OH) = NC(=O)C[C@@H](O)[C@H](N)C(=O)O; X1 = CCCCCCCCCCCCC[C@H](CC(=O)[*:1])O[*:2]; Pro(3S-OH) = O=C(O)[C@H]1NCC[C@@H]1O; d(aThr) = C[C@@H](O)[C@@H](N)C(=O)O; Hyp = O=C(O)[C@@H]1C[C@@H](O)CN1; Orn = NCCC[C@H](N)C(=O)O; ξA = CC(N)C(=O)O

In experiment [1] the test system is Candida albicans. Put plainly: In vitro Antifungal activity against Candida albicans FP633 by agar dilution method using Sabouraud Dextrose agar. The class given is functional. Summed up: (§1)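 Agar dilution on Sabouraud Dextrose agar. MIC taken as the lowest concentration that inhibits visible growth.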
A general note: In agar dilution, organisms are placed on agar that contains the substance at set levels.

Experiment [2] concerns Meyerozyma guilliermondii. The experiment is described as follows: In vitro antifungal activity against Candida guilliermondii FP587 by agar dilution method using Sabouraud Dextrose agar. The experiment is classed as functional. Summed up:
as §1

For experiment [3], the system named is Candida albicans. The experiment is described as follows: In vitro antifungal activity against Candida albicans FP579 by agar dilution method using Sabouraud Dextrose agar. The experiment is classed as functional. Summed up:
as §1

Experiment [4] concerns Candida tropicalis. The experiment is described as follows: In vitro antifungal activity against Candida tropicalis 8001 by agar dilution method using Sabouraud Dextrose agar. The experiment is classed as functional. The essentials:
as §1

For experiment [5], the system named is Candida parapsilosis. Put plainly: In vitro antifungal activity against Candida parapsilosis 15001 by agar dilution method using Sabouraud Dextrose agar. The note with it: Lodderomyces parapsilosis. The class given is functional. Summed up: as §1
The species entered for experiment [6] is Mus musculus. The experiment is described as follows: Ability to hemolyze ICR mouse RBCs at 1 mg/mL using microtiter red blood cell hemolysis assay.
The test system of experiment [7] is Mus musculus. Put plainly: Compound was evaluated in vivo for antifungal activity and efficacy in disseminated murine candidiasis was determined. The experiment is classed as functional.
The subject of experiment [8] is Candida albicans. Put plainly: In vitro antifungal activity against Candida albicans FP633 by broth microdilution method. The experiment is classed as functional. Summed up: (§2)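 Broth microdilution run to NCCLS M27-A guidelines. MIC read per that standard.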
For orientation: Broth dilution looks for growth in wells or tubes with falling amounts of substance.

Experiment [9] concerns Aspergillus fumigatus. The experiment is described as follows: In vitro antifungal activity against Aspergillus fumigatus FP1305 by broth microdilution method. The experiment is classed as functional. The essentials:
as §2

Experiment [10] concerns Aspergillus fumigatus. Put plainly: In vitro antifungal activity against Aspergillus fumigatus 8004 by broth microdilution method. The class given is functional. The essentials: as §2
The subject of experiment [11] is Candida albicans. Put plainly: In vitro antifungal activity against Candida albicans 13004 by broth microdilution method. The class given is functional. The essentials:
as §2

The test system of experiment [12] is Candida albicans. The experiment is described as follows: Compound was evaluated in vivo for antifungal activity and efficacy in disseminated murine candidiasis caused by candida albicans FP633. The class given is functional.
Experiment [13] deals with Candida albicans. The experiment is described as follows: In vitro antifungal activity against Candida albicans FP633 by agar dilution method using Sabouraud Dextrose agar. The class given is functional. Summed up: as §1
Setting [14] is: Candida tropicalis, read-out: MIC.

With `CCCCCCCCCCCCC[C@@H]1CC(=O)N[C@@H]([C@@H](C)O)C(=O)N[C@H](C)C(=O)N[C@@H](Cc2ccc(O)c(NC(=O)CCN)c2)C(=O)N[C@@H](C(C)C)C(=O)N2C[C@H](O)C[C@H]2C(=O)N[C@@H]([C@@H](C)O)C(=O)N[C@@H]([C@@H](C)O)C(=O)N2CC[C@H](O)[C@H]2C(=O)N[C@@H]([C@H](O)CC(N)=O)C(=O)NCC(=O)N[C@@H]([C@@H](C)O)C(=O)N[C@@H](CCCN)C(=O)O1`, the MIC – broadly, the lowest concentration that inhibits growth of the organism – in experiment [1] came to 0.78 µg/mL (≈ 0.482 µM); in experiment [2], 0.78 µg/mL (≈ 0.482 µM); in experiment [3] it was 1.56 µg/mL (≈ 0.963 µM); in experiment [4], 1.56 µg/mL (≈ 0.963 µM); in experiment [4] (setting [14]) it was 1.56 µg/mL (≈ 0.963 µM); in [5], 0.78 µg/mL (≈ 0.482 µM). For the same molecule, in experiment [6], the Hemolytic activity is recorded as 49%.
As to `CCCCCCCCCCCCC[C@H](CC(=O)N[C@@H](C(=O)N[C@H](C)C(=O)N[C@@H](Cc1ccc(O)c(N)c1)C(=O)N[C@H](C(=O)N1C[C@H](O)C[C@H]1C(=O)N[C@@H](C(=O)N[C@H](C(=O)N1CC[C@H](O)[C@H]1C(=O)N[C@H](C(=O)NCC(=O)N[C@@H](C(N)=O)[C@@H](C)O)[C@H](O)CC(N)=O)[C@@H](C)O)[C@@H](C)O)C(C)C)[C@@H](C)O)OC(=O)[C@@H](C)CCCN`, the MIC came out at 0.78 µg/mL (≈ 0.498 µM) in experiment [1]; 0.78 µg/mL (≈ 0.498 µM) in [2]; 1.56 µg/mL (≈ 0.997 µM) in experiment [3]; 1.56 µg/mL (≈ 0.997 µM) in [4]; 1.56 µg/mL (≈ 0.997 µM) in experiment [4] (setting [14]); 1.56 µg/mL (≈ 0.997 µM) in experiment [5]. In experiment [6], this molecule gave a Hemolytic activity of 100%.
On to `CCCCCCCCCCCCC[C@H](CC(=O)N[C@@H](C(=O)N[C@H](C)C(=O)N[C@@H](Cc1ccc(O)c([N+](=O)[O-])c1)C(=O)N[C@H](C(=O)N1C[C@H](O)C[C@H]1C(=O)N[C@@H](C(=O)N[C@H](C(=O)N1CC[C@H](O)[C@H]1C(=O)N[C@H](C(=O)NCC(=O)N[C@@H](C(N)=O)[C@@H](C)O)[C@H](O)CC(N)=O)[C@@H](C)O)[C@@H](C)O)C(C)C)[C@@H](C)O)OC(=O)[C@@H](C)CCCN`, for which it took a dose of 0.45 mg/kg to reach the 50% effect level in experiment [7] (ED50). Moreover, the MIC in experiment [1] was found to be 0.39 µg/mL (≈ 0.245 µM); in experiment [2], 0.78 µg/mL (≈ 0.489 µM); in [3] it was 0.78 µg/mL (≈ 0.489 µM); in experiment [4], 0.78 µg/mL (≈ 0.489 µM); in experiment [4] (setting [14]), 0.78 µg/mL (≈ 0.489 µM); in experiment [5] it was 0.78 µg/mL (≈ 0.489 µM). In [6], this molecule returned a Hemolytic activity of 100%.
Regarding `CCCCCCCCCCCCC[C@H](CC(=O)N[C@@H](C(=O)N[C@H](C)C(=O)N[C@@H](Cc1ccc(O)cc1)C(=O)N[C@H](C(=O)N1C[C@H](O)C[C@H]1C(=O)N[C@@H](C(=O)N[C@H](C(=O)N1CC[C@H](O)[C@H]1C(=O)N[C@H](C(=O)NCC(=O)N[C@@H](C(N)=O)[C@@H](C)O)[C@H](O)CC(N)=O)[C@@H](C)O)[C@@H](C)O)C(C)C)[C@@H](C)O)OC(=O)[C@@H](C)CCCNC(C)=O`, the MIC in experiment [1] is 0.39 µg/mL (≈ 0.245 µM); in experiment [2], 0.78 µg/mL (≈ 0.49 µM); in [3] it was 0.78 µg/mL (≈ 0.49 µM); in experiment [4], 1.56 µg/mL (≈ 0.98 µM); in experiment [4] (setting [14]), 1.56 µg/mL (≈ 0.98 µM); in experiment [5] it was 1.56 µg/mL (≈ 0.98 µM). Further, the Hemolytic activity in [6] came out at 5%.
As to `CCCCCCCCCCCCC[C@H](CC(=O)N[C@@H](C(=O)N[C@H](C)C(=O)N[C@@H](Cc1ccc(O)c(Cl)c1)C(=O)N[C@H](C(=O)N1C[C@H](O)C[C@H]1C(=O)N[C@@H](C(=O)N[C@H](C(=O)N1CC[C@H](O)[C@H]1C(=O)N[C@H](C(=O)NCC(=O)N[C@@H](C(N)=O)[C@@H](C)O)[C@H](O)CC(N)=O)[C@@H](C)O)[C@@H](C)O)C(C)C)[C@@H](C)O)OC(=O)[C@@H](C)CCCN`, the MIC in [1] amounted to 0.39 µg/mL (≈ 0.246 µM); in experiment [2], 0.78 µg/mL (≈ 0.492 µM); in experiment [3], 0.78 µg/mL (≈ 0.492 µM); in [4] it was 0.78 µg/mL (≈ 0.492 µM); in experiment [4] (setting [14]) it was 0.78 µg/mL (≈ 0.492 µM); in experiment [5] it was 0.78 µg/mL (≈ 0.492 µM). Besides, the Hemolytic activity in experiment [6] is on record as 97%.
In the case of `CCCCCCCCCCCCC[C@H](CC(=O)N[C@@H](C(=O)N[C@H](C)C(=O)N[C@@H](Cc1ccc(O)c(NC(=O)CCN)c1)C(=O)N[C@H](C(=O)N1C[C@H](O)C[C@H]1C(=O)N[C@@H](C(=O)N[C@H](C(=O)N1CC[C@H](O)[C@H]1C(=O)N[C@H](C(=O)NCC(=O)N[C@@H](C(N)=O)[C@@H](C)O)[C@H](O)CC(N)=O)[C@@H](C)O)[C@@H](C)O)C(C)C)[C@@H](C)O)OC(=O)[C@@H](C)CCCNC(C)=O.Cl`, the MIC in [1], in experiment [2], in experiment [3], in experiment [4], in experiment [4] (setting [14]) and in experiment [5] was 1.56 µg/mL each time. Also, the Hemolytic activity in [6] came to 23%.
As for `CCCCCCCCCCCCC[C@@H]1CC(=O)N[C@@H]([C@@H](C)O)C(=O)NC(C)C(=O)N[C@@H](Cc2ccc(O)c(NC(=O)CCC(=O)N3CCNCC3)c2)C(=O)N[C@@H](C(C)C)C(=O)N2C[C@H](O)C[C@H]2C(=O)N[C@@H]([C@@H](C)O)C(=O)N[C@@H]([C@@H](C)O)C(=O)N2CC[C@H](O)[C@H]2C(=O)N[C@@H]([C@H](O)CC(N)=O)C(=O)NCC(=O)N[C@@H]([C@@H](C)O)C(=O)N[C@@H](CCCN)C(=O)O1` (stereo partly drawn) (T[ξA][X2]V[Hyp]TT[Pro(3S-OH)][Gln(3R-OH)]GT[Orn]; linker N-C via X1), the MIC was determined as 1 µg/mL (≈ 0.582 µM) in experiment [8], 0.5 µg/mL (≈ 0.291 µM) in [9], 1 µg/mL (≈ 0.582 µM) in [10] and 1 µg/mL (≈ 0.582 µM) in [11]. Moreover, in experiment [7], the ED50 – broadly, the midpoint of the dose-response relation – is 0.97 mg/kg. In experiment [6], the Hemolytic activity amounted to 46%.
For the molecule `CCCCCCCCCCCCC[C@@H]1CC(=O)N[C@H]([C@@H](C)O)C(=O)N[C@H](C)C(=O)N[C@@H](Cc2ccc(O)cc2)C(=O)N[C@@H](C(C)C)C(=O)N2C[C@H](O)C[C@H]2C(=O)N[C@H]([C@@H](C)O)C(=O)N[C@@H]([C@@H](C)O)C(=O)N2CC[C@H](O)[C@H]2C(=O)N[C@@H]([C@H](O)CC(N)=O)C(=O)NCC(=O)N[C@H]([C@@H](C)O)C(=O)N[C@@H](CCCN)C(=O)O1` [FR-901469] ([d(aThr)][dA]YV[Hyp][d(aThr)]T[Pro(3S-OH)][Gln(3R-OH)]G[d(aThr)][Orn]; linker N-C via X1), in experiment [12], the ED50 came out at 0.88 mg/kg. For the same molecule, the MIC in experiment [2], in experiment [3], in experiment [4], in [4] (setting [14]), in experiment [5] and in [13] was 0.39 µg/mL (≈ 0.254 µM) in each case. Moreover, the Hemolytic activity in experiment [6] is listed as 100%.
